This excerpt belongs to a sample that is enriched for hits.
UPR XBP1 act: activators of adaptive arm of unfolded protein response (XBP1); AID 463104; 0.33% of 330,000 active; activation, % at 20 µM; CHO-XBP1 luciferase reporter, IRE1-XBP1 UPR activation, luminescence; percent of tunicamycin response, DMSO as zero;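 active means versus positive control, 20 µM dose yields 30% or more activation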
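Assay system: IRE1-XBP1 luciferase reporter CHO line. Input: 1000 cells/well. Buffer or medium: F12 with 10% serum. Doses: 20 µM, 1% DMSO. Times: overnight seeding at 37 °C, 6 h compound treatment at 37 °C. Technique: Steady-Glo luciferase glow luminescence, 10 min after reagent addition.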
CHOP UPR activ: apoptotic UPR (CHOP) activation. 0.34% of 330,000 active. CHO-CHOP luciferase reporter, luminescence; percent of tunicamycin response over DMSO baseline. activation, % at 10 µM;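 active means at 10 µM dose, activation of 40% or more, normalized to positive control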
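Test system: CHO-CHOP cells, stable luciferase reporter of PERK-eIF2a-CHOP signalling | Quantity: 500 CHO-CHOP cells per well | Buffer or medium: F12 plus 10% serum | Compound dosing: 10 µM single point, 0.5% DMSO | Schedule: 6 h compound treatment, 37 °C | Signal: Luciferase luminescence | Control set: Tunicamycin high control, DMSO low control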
A1 inh: inhibitors of the anti-apoptotic protein A1, read as caspase activation | caspase activation, % (no concentration beside the values) | 0.066% of 330,000 active | MEF A1-2A-BIM cells, Caspase-Glo 3/7 luminescence, 3 h; percent of clofoctol response, vehicle zero | AID 2462;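 active means over half of replicate activation scores above 10%, or exactly half above 10 with the replicate mean above 10; inconclusive means replicate mean below 10 yet half the replicates above 10; inactive means over half of replicates below 10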
CHOP inhibitor: CHOP inhibition in unfolded protein response. 3.8% of 220,000 active. CHO-K1 CHOP-promoter luciferase, tunicamycin-induced, 15-18 h. AID 2732. inhibition, % at 10 µM;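 active means compounds that reduced the stress-induced luciferase reporter signal by more than about 70% of percent inhibition, limit read from the data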
Of the large screens only hits and unclear results are named; the others gave an inactive call.

Fc1ccccc1-c1nc(NCc2ccccc2)c2ccccc2n1	none
O=[N+]([O-])c1ccc(N=Nc2c(Cl)cc(O)cc2Cl)cc1	CHOP inhibitor 102 (no result: UPR XBP1 act, CHOP UPR activ)
COc1ccccc1Nc1nc(N)nc(CN2CCN(c3ccccc3F)CC2)n1	CHOP inhibitor 83
CC(C)(C)c1cc(OC(=O)c2ccncc2)ccc1O	none
COc1ccc(OC)c(-c2csc(NC(=O)CSCC(=O)Nc3cc(C)on3)n2)c1	none (no result: CHOP inhibitor)
C=CCOc1ccccc1C(=O)/C=C1/C(=O)Nc2ccccc21	CHOP UPR activ 152 (no result: CHOP inhibitor)
Cc1ccc(-c2nnc(COC(=O)c3cc(=O)[nH]c4ccccc34)o2)cc1	none (no result: CHOP inhibitor)
CS(=O)(=O)Nc1ccc(C2=NN(C(=O)c3cccc(F)c3)C(c3cccs3)C2)cc1 (stereo not drawn)	A1 inh 5.4 (no result: CHOP inhibitor)
CC(=O)N1c2ccc3ccccc3c2C(C)CC12CCCCC2 (stereo not drawn)	CHOP inhibitor 70
CC1CCN(CC(CS(=O)(=O)c2ccc([N+](=O)[O-])cc2)N2CCC(C)CC2)CC1 (stereo not drawn)	CHOP inhibitor 71
COc1ccc(C(=O)CC(=O)c2ccccc2)cc1	none (no result: CHOP inhibitor)
Cc1cc(C(=O)COC(=O)Cc2n[nH]c(=O)c3ccccc23)c(C)n1-c1ccc2c(c1)OCO2	CHOP inhibitor 85
COc1ccc(Nc2nc(N3CCCCC3)c3ccccc3n2)cc1	CHOP inhibitor 82
CCCn1c(N/N=C\C=C\c2ccccc2)nc2c1c(=O)[nH]c(=O)n2C	CHOP inhibitor 93
CCCCN1C=CC(=C2C(=O)c3ccccc3C2=O)C=C1	CHOP inhibitor 94
O=C(COc1ccc(Oc2ccccc2)cc1)NC1CCS(=O)(=O)C1 (stereo not drawn)	none (no result: CHOP inhibitor)
CC(C)OP(=O)(OC(C)C)C(Nc1ccccc1)c1ccc2c(c1)OCO2 (stereo not drawn)	none
CC(C)(C)C1CCC(=NNc2ccc(S(N)(=O)=O)cc2[N+](=O)[O-])CC1 (stereo not drawn)	CHOP inhibitor 83
CC(C)(CN1CCCCC1)NS(=O)(=O)c1ccc(Cl)cc1	none
Nc1cc(-c2ccccc2)nn1S(=O)(=O)c1ccc(F)cc1	none
Cc1ccc2oc(=O)n(CCCOc3ccccc3C)c2c1	CHOP inhibitor 82
COc1ccc(/C=N/n2cnc3c([nH]c4ccc(F)cc43)c2=O)cc1CSc1ccccn1	CHOP inhibitor 80
CSc1nc(C)c(CCOCc2ccc(F)cc2)c(=O)[nH]1	none
Cc1cccc(C)c1OCCCCc1c(C)n[nH]c1C	CHOP inhibitor 86
O=C(c1ccccc1F)N1CCN(c2cnn(-c3cccc(Cl)c3)c(=O)c2Cl)CC1	none
C1CCN(c2nc3nonc3nc2NCC2CCOCC2)CC1	none
CCOc1nc(-c2ccccc2Cl)ccc1C#N	CHOP inhibitor 71
O=C(Nc1ccc([N+](=O)[O-])cc1)Nc1ccc(N2CCOCC2)c2nonc12	CHOP inhibitor 76
O=C(OCC(=O)c1c[nH]c2ccccc12)c1ccc([N+](=O)[O-])s1	none
O=C(Cc1cccc(C(F)(F)F)c1)NCc1cccc(Cl)c1	none
CCOC(=O)Cn1c(COc2ccccc2OC)[n+](C)c2ccccc21	none (no result: CHOP inhibitor)
CCOc1ccc(N=Nc2ccc(O)c3ncccc23)cc1	none (no result: CHOP inhibitor)
COCC(=O)N(Cc1nc2sc(C)c(C)c2c(=O)[nH]1)C1CCCCC1	none
C(=N\N1CCN(C2c3ccccc3-c3ccccc32)CC1)/c1ccncc1	CHOP inhibitor 83
CC(=O)Oc1ccc(N2C(=O)C3C(C2=O)C2(C)C=CC3(C)O2)cc1 (stereo not drawn)	none (no result: CHOP inhibitor)
Cc1ccc(C)c(Oc2cc(NC(=O)CCCn3nc(C)c([N+](=O)[O-])c3C)cc([N+](=O)[O-])c2)c1	CHOP inhibitor 80
CCC[C@H]1NC(=O)[C@H](C)N(C)C(=O)C(C)(C)C(=O)C(C)NC(=O)[C@H](Cc2ccc(OC)cc2)N(C)C(=O)[C@H](C(C)C)N(C)C(=O)CNC(=O)[C@H](CC(C)C)N(C)C(=O)CNC(=O)[C@H]([C@@H](C)CC)OC(=O)[C@H]1C (stereo partly drawn)	CHOP UPR activ 44 (no result: A1 inh, CHOP inhibitor)
CC(C)C1Cc2c(sc(NC(=S)NC(=O)c3ccccc3)c2C#N)CO1 (stereo not drawn)	CHOP inhibitor 83
CCOc1ccc(N(CC(=O)Nc2ccc(F)c(F)c2)S(=O)(=O)c2c(C)noc2C)cc1	CHOP inhibitor 90
O=C(NNC(=O)c1ccc[nH]1)c1cc(Cl)cc(Cl)c1	none (no result: CHOP inhibitor)
Cc1csc(SCC(=O)Nc2nc3ccccc3s2)n1	none
CCOC(=O)Cc1csc(NC(=O)CSc2nnc(-c3ccc(F)cc3)o2)n1	CHOP inhibitor 78
Cc1ccc(OCCC(=O)N(CC(=O)Nc2ccccc2C(F)(F)F)Cc2ccco2)cc1	none (no result: CHOP inhibitor)
COC(=O)c1cn(N(C)c2ncc(C(F)(F)F)cc2Cl)c(=O)c2ccccc12	none
O=C(Nc1cc(S(=O)(=O)Nc2ccc(Cl)cc2)ccc1O)c1ccc(S(=O)(=O)N2CCCCCC2)cc1	none
O=C(CN1CCN(C2CCCCC2)CC1)Nc1cccc2ccccc12	none
CCOc1cc(/C=N/N=C(N)N)ccc1OCc1ccc(Cl)cc1	CHOP inhibitor 108 (no result: UPR XBP1 act, CHOP UPR activ)
COc1ccc(OC)c(NC(=O)C(=O)c2cn(CC(=O)N3CCCC3)c3ccccc23)c1	none (no result: CHOP inhibitor)
CCOC(=O)CSC(CC)C(=O)Nc1nnc(CC)s1 (stereo not drawn)	none
COc1ccc(S(=O)(=O)c2ccc(OC)cc2)cc1	none
Cc1ccc(/C=C(/C#N)c2nc(CCN3C(=O)c4ccccc4C3=O)cs2)cc1	none
CC(C)c1nc(N2CCN(C(=O)c3ccco3)CC2)c2c3c(sc2n1)CCCC3	CHOP inhibitor 74
Cc1nc(NC(=O)CCc2ccccc2)ccc1Br	CHOP inhibitor 80
Cc1cc(C)c(C#N)c(SCC(=O)N2CCN(Cc3ccccc3)CC2)n1	none
Cc1onc(-c2ccccc2)c1C(=O)NCCN1CCOCC1	none
CCOC(=O)C1=C(C)n2c(s/c(=C3\C(=O)Nc4ccccc43)c2=O)=NC1c1ccc(OC)cc1 (stereo not drawn)	CHOP inhibitor 78
Cn1c2c(c(=O)n(C)c1=O)C(C(F)(F)F)(C(F)(F)F)N=C(c1ccc(Cl)cc1)N2	CHOP inhibitor 77
CC1(c2ccc(OC(F)F)cc2)NC(=O)N(CC(=O)Nc2ccccc2)C1=O (stereo not drawn)	none (no result: CHOP inhibitor)
COc1ccc(NC(=O)Cn2cnc3c(cnn3-c3ccc(C)c(C)c3)c2=O)c(OC)c1	CHOP inhibitor 82
O=C(CSc1nnnn1-c1ccccc1)Nc1nsc(-c2ccccc2)n1	none
CC(=O)C1=C(C)NC(SCC(=O)Nc2nc3ccccc3s2)=C(C#N)C1c1ccc(Cl)cc1 (stereo not drawn)	CHOP inhibitor 85
CCOc1ccc(-c2cc(CCCC(=O)N3CCN(c4ccc(OC)cc4)CC3)no2)cc1	CHOP inhibitor 94
COc1cc2c(cc1NC(=O)CSc1nc3ccc(C)cc3[nH]1)oc1ccccc12	CHOP inhibitor 77
Cc1noc(C)c1CSc1nc2ccccc2s1	none
O=C(COC(=O)/C=C/c1cccc(Br)c1)NCCc1ccccc1	none (no result: CHOP inhibitor)
COc1ccc(-c2nnc(SCC(=O)Nc3nc4ccccc4s3)n2C)cc1	CHOP inhibitor 93 (no result: A1 inh)
CC(C)Nc1nc(Oc2ccc(Cl)cc2Cl)cc(C(F)(F)F)n1	none (no result: A1 inh)
COc1ccc2cc(C)c(SCC(=O)Nc3cc(C)on3)nc2c1	CHOP inhibitor 84
O=c1c2ccccc2[nH]c(=S)n1C1CCCCC1	none
COc1ccc([C@H]2CC(=O)C=C(c3cccc(Cl)c3)C2)cc1OC	none (no result: CHOP inhibitor)
COc1cccc(NC(=O)C2CCN(S(C)(=O)=O)CC2)c1	none
Cc1ccc(NC(=O)C(OC(=O)c2ccccc2Cl)c2ccccc2)cc1Cl (stereo not drawn)	none
